The source of these data is ChEMBL document CHEMBL4513216, “Probing the Open Global Health Chemical Diversity Library for Multistage-Active Starting Points for Next-Generation Antimalarials” (ACS Infect Dis, 2020).

The nature of the data set: Toxicity liver stage against HepG2, at 10uM. In kind it is cell-based. Details: test concentration 10 uM, cell line HepG2-A16-CD81EGFP. The following applies: human, HepG2-A16-CD81EGFP cells; read-out: INHIBITION
The method, boiled down: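 Uninfected HepG2-A16-CD81EGFP cells, 3 × 10^3 per well, 1536-well, plated on prespotted compound at 10 μM final, parasite-free screening media added to match infected plates; puromycin 10 μM positive, DMSO 0.5% negative; run in parallel with 48 h PbLuc assay at 37 °C, 5% CO2; viability by CellTiter-Glo luminescence, normalized to controls.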
On to `Cc1nn(C)cc1CC(C#N)C(=O)Nc1cccc(O)c1` (centres undefined), for which the cytotoxicity at 10 µM was found to be 2.8%.
Consider `COc1cccc(C(=O)Nc2n[nH]c(C3CCCO3)n2)c1` (centres undefined), for which the cytotoxicity at 10 µM amounted to 6%.
The result for `Cc1cc(C)n(CC(=O)NCc2ccccn2)n1` reads 3.86%; that for `CCCc1nnsc1C(=O)NCC1CCN(C(=O)c2ccncc2)CC1`, 16.2%; that for `CC(C)CC(=O)N1CCCC2(CC(C(=O)Nc3ccccc3)=NO2)C1` (centres undefined), 1.46%.
Then `O=C(c1cscn1)N1C[C@H](OCc2cccnc2)[C@H]2COC[C@H]21`, with -2.07%; and `Cc1ccnc(OC[C@]23COC[C@H]2CN(C(=O)C2=CCCCC2)C3)n1`, with 0.325%; and `CCS(=O)(=O)N1C[C@H]2CN(Cc3cccc(F)c3)C(=O)[C@H]2C1`, with 0.442%.
Regarding `CN(C)c1ncc(-c2cc(C(=O)N3CCCC3)n(CC3CC3)c2)cn1`, the cytotoxicity at 10 µM was -0.376%.
As for `c1nc(N2CCCC2)cnc1C1CCNCC1`, the cytotoxicity at 10 µM is -3.87%.
The result for `CC(C)(C)C(=O)N1CCC(c2cnc(-c3cn[nH]c3)cn2)CC1` reads 1.16%.
The result for `CCc1nc(-c2cncnc2C2CCNC2)no1` (centres undefined) reads 1.45%; that for `CO[C@H]1CN(S(=O)(=O)c2ccccc2F)C[C@@]12CCCO2`, -3.08%; that for `CCC(=O)c1ccc(OCC(=O)NCC2CCCO2)cc1` (centres undefined), -52.1%.
Then `COc1ccc(C(=O)N(C2CC2)C2CC(=O)NC2=O)cc1` (centres undefined), with -10.7%; and `CC(C)(C)S(=O)(=O)CCNC(=O)NCCCc1cccc(F)c1`, with 17%; and `O=C(COc1ccccc1)NCC1CC1`, with 7.76%.
Turning to `Cc1ccc(S(=O)(=O)NC(=O)CCc2cscn2)cc1Cl`, the cytotoxicity at 10 µM worked out at 8.9%.
The result for `COC(C)(C)CNC(=O)N(C)Cc1nc(-c2ccccc2)c[nH]1` reads 8.07%; that for `Cc1ccc(CNc2ccc(C(=O)N3CCNC(=O)C3)cn2)cc1`, 4.64%.
The result for `Cc1ccc(S(=O)(=O)N2CCn3nc(C)nc3C2)c(Cl)c1` reads 5.09%; that for `CCOCCN(C)C(=O)Nc1cccc2c1CCN(CC)C2`, -49.3%; that for `Cn1ncnc1NS(=O)(=O)c1ccc(F)cc1Cl`, 5.73%.
Then `CCOC(=O)Cn1ccc2cc(NC(=O)N3CCSCC3)ccc21`, with 9.68%; and `c1ccc(C(CNc2ncccn2)N2CCOCC2)nc1` (centres undefined), with -47.5%; and `COCCC1(C(=O)O)CCCN(Cc2ccccc2OCCO)C1` (centres undefined), with -40.9%.
Regarding `Cc1ccnc(NCCCN2CCc3ccccc32)n1`, the cytotoxicity at 10 µM is 0.979%.
The result for `COc1ccc(C(=O)N2C[C@@H](C(=O)O)[C@H](c3ccccc3C)C2)c(O)c1` reads -4.31%; that for `Cc1csc(CCCNC(=O)[C@H]2CNC[C@@H](C(=O)N3CCCC3)C2)n1`, -15.9%.
As for `O=C(CCC1CC1)N1C[C@@H](CN2CCCC2)[C@@H](CO)C1`, the cytotoxicity at 10 µM is -4.43%.
As for `Cc1cc(C)n(CC2CCCN2CCCS(C)(=O)=O)n1` (centres undefined), the cytotoxicity at 10 µM is -3.48%.
Then `CN(CCNC(=O)c1scnc1Cl)c1ccccc1`, with 6.88%; and `CC(C)c1nnc2n1CCN(C(=O)c1ccc(OCC(N)=O)cc1)C2`, with -4.84%; and `c1cncc(-c2ncnc3c2CCN(Cc2ccsc2)CC3)c1`, with 8.74%.
Then `CN(C)CCN1C[C@@H]2CN(C(=O)c3ccsc3)C[C@@H]2C1=O`, with -7.79%.
On to `Cn1ccnc1CN1CCC2(CC1)CC(Oc1cccnc1)C2`, for which the cytotoxicity at 10 µM is -20.7%.
The result for `O=C(c1ccco1)N1CCOCC2(C1)CN(c1cccnc1)C(=O)CO2` (centres undefined) reads 5.88%; that for `CC1(C)CC(n2cc3nc(N)[nH]cc-3c2=O)CC(C)(C)N1`, -12.8%.
On to `CC(C)=CCN1C[C@@H]2CC[C@H]1CN(C(=O)c1c[nH]c(=O)c(Cl)c1)C2`, for which the cytotoxicity at 10 µM was -14.5%.
